Reference: ChEMBL document CHEMBL5046302, “Identification and Evaluation of Brominated Carbazoles as a Novel Antibiotic Adjuvant Scaffold in MRSA” (2022)
Active and inactive are the calls of the source. The calls are words filed in the database; no cut-off is given here.

Assays:
Format in all cases: functional
[1] = test system: Staphylococcus aureus; experiment: Potentiation of methicillin induced antibacterial activity against methicillin-resistant Staphylococcus aureus USA300 assessed as methicillin MIC at 50 uM after 18 hrs by CLSI protocol based broth microdilution assay
[2] = test system: Staphylococcus aureus; experiment: Potentiation of cefoxitin induced antibacterial activity against methicillin-resistant Staphylococcus aureus COL assessed as fold change in cefoxitin MIC at 50 uM after 18 hrs by CLSI protocol based broth microdilution assay
[3] = test system: Staphylococcus aureus; experiment: Potentiation of ampicillin induced antibacterial activity against methicillin-resistant Staphylococcus aureus USA100 assessed as fold change in ampicillin MIC at 50 uM after 18 hrs by CLSI protocol based broth microdilution assay
[4] = test system: Staphylococcus aureus; experiment: Potentiation of ampicillin induced antibacterial activity against methicillin-resistant Staphylococcus aureus ATCC 43300 assessed as fold change in ampicillin MIC at 50 uM after 18 hrs by CLSI protocol based broth microdilution assay
[5] = test system: Staphylococcus aureus; experiment: Potentiation of ampicillin induced antibacterial activity against methicillin-resistant Staphylococcus aureus COL assessed as fold change in ampicillin MIC at 50 uM after 18 hrs by CLSI protocol based broth microdilution assay
[6] = test system: Staphylococcus aureus; experiment: Potentiation of ceftazidime induced antibacterial activity against methicillin-resistant Staphylococcus aureus USA100 assessed as ceftazidime MIC at 50 uM after 18 hrs by CLSI protocol based broth microdilution assay
[7] = test system: Staphylococcus aureus; experiment: Potentiation of cefoxitin induced antibacterial activity against methicillin-resistant Staphylococcus aureus USA100 assessed as fold change in cefoxitin MIC at 50 uM after 18 hrs by CLSI protocol based broth microdilution assay
[8] = test system: Staphylococcus aureus; experiment: Potentiation of methicillin induced antibacterial activity against methicillin-resistant Staphylococcus aureus ATCC 43300 assessed as fold change in methicillin MIC at 50 uM after 18 hrs by CLSI protocol based broth microdilution assay
[9] = test system: Staphylococcus aureus; experiment: Potentiation of ampicillin induced antibacterial activity against methicillin-resistant Staphylococcus aureus USA100 assessed as ampicillin MIC at 50 uM after 18 hrs by CLSI protocol based broth microdilution assay
[10] = test system: Staphylococcus aureus; experiment: Potentiation of methicillin induced antibacterial activity against methicillin-resistant Staphylococcus aureus USA300 assessed as methicillin MIC at 25 uM after 18 hrs by CLSI protocol based broth microdilution assay
[11] = test system: Staphylococcus aureus; experiment: Potentiation of cefoxitin induced antibacterial activity against methicillin-resistant Staphylococcus aureus ATCC 43300 assessed as fold change in cefoxitin MIC at 25 uM after 18 hrs by CLSI protocol based broth microdilution assay
[12] = test system: Staphylococcus aureus; experiment: Upregulation of mecA gene expression in methicillin-resistant Staphylococcus aureus COL at 25 uM by RT-PCR method
[13] = test system: Staphylococcus aureus; experiment: (§1) Potentiation of ceftazidime induced antibacterial activity against methicillin-resistant Staphylococcus aureus USA100 assessed as fold change in ceftazidime MIC at 25 uM after 18 hrs by CLSI protocol based broth microdilution assay
[14] = test system: Staphylococcus aureus; experiment: Potentiation of ampicillin induced antibacterial activity against methicillin-resistant Staphylococcus aureus USA300 assessed as ampicillin MIC at 25 uM after 18 hrs by CLSI protocol based broth microdilution assay
[15] = test system: Staphylococcus aureus; experiment: as §1, with “oxacillin” for “ceftazidime”, “USA300 harboring stk1 deletion mutant co-transfected with a plasmid bearing stk1” for “USA100”
[16] = test system: Staphylococcus aureus; experiment: Potentiation of cefoxitin induced antibacterial activity against methicillin-resistant Staphylococcus aureus USA100 assessed as fold change in cefoxitin MIC at 25 uM after 18 hrs by CLSI protocol based broth microdilution assay
[17] = test system: Staphylococcus aureus; experiment: Upregulation of blaZ gene expression in methicillin-resistant Staphylococcus aureus USA100 at 25 uM by RT-PCR method
[18] = test system: Staphylococcus aureus; experiment: Potentiation of methicillin induced antibacterial activity against methicillin-resistant Staphylococcus aureus COL assessed as fold change in methicillin MIC at 25 uM after 18 hrs by CLSI protocol based broth microdilution assay
[19] = test system: Staphylococcus aureus; experiment: Potentiation of methicillin induced antibacterial activity against methicillin-resistant Staphylococcus aureus COL assessed as methicillin MIC at 25 uM after 18 hrs by CLSI protocol based broth microdilution assay
[20] = test system: Staphylococcus aureus; experiment: Potentiation of cefoxitin induced antibacterial activity against methicillin-resistant Staphylococcus aureus USA100 assessed as cefoxitin MIC at 25 uM after 18 hrs by CLSI protocol based broth microdilution assay
[21] = test system: Staphylococcus aureus; experiment: Potentiation of methicillin induced antibacterial activity against methicillin-resistant Staphylococcus aureus USA100 assessed as fold change in methicillin MIC at 25 uM after 18 hrs by CLSI protocol based broth microdilution assay
[22] = test system: Staphylococcus aureus; experiment: Potentiation of oxacillin induced antibacterial activity against methicillin-resistant Staphylococcus aureus USA300 harboring stk1 deletion mutant co-transfected with a plasmid bearing stk1 assessed as oxacillin MIC at 25 uM after 18 hrs by CLSI protocol based broth microdilution assay
[23] = test system: Staphylococcus aureus; experiment: Potentiation of oxacillin induced antibacterial activity against methicillin-resistant Staphylococcus aureus USA300 harboring stk1 deletion mutant assessed as fold change in oxacillin MIC at 25 uM after 18 hrs by CLSI protocol based broth microdilution assay
[24] = test system: Staphylococcus aureus; experiment: Potentiation of methicillin induced antibacterial activity against methicillin-resistant Staphylococcus aureus USA100 assessed as methicillin MIC at 25 uM after 18 hrs by CLSI protocol based broth microdilution assay
[25] = test system: Staphylococcus aureus; experiment: Potentiation of oxacillin induced antibacterial activity against methicillin-resistant Staphylococcus aureus COL assessed as oxacillin MIC at 25 uM after 18 hrs by CLSI protocol based broth microdilution assay
[26] = test system: Staphylococcus aureus; experiment: Potentiation of ceftazidime induced antibacterial activity against methicillin-resistant Staphylococcus aureus USA300 assessed as ceftazidime MIC at 25 uM after 18 hrs by CLSI protocol based broth microdilution assay
[27] = test system: Staphylococcus aureus; experiment: Potentiation of methicillin induced antibacterial activity against methicillin-resistant Staphylococcus aureus USA300 assessed as fold change in methicillin MIC at 25 uM after 18 hrs by CLSI protocol based broth microdilution assay
[28] = test system: Staphylococcus aureus; experiment: Potentiation of ampicillin induced antibacterial activity against methicillin-resistant Staphylococcus aureus USA300 assessed as fold change in ampicillin MIC at 25 uM after 18 hrs by CLSI protocol based broth microdilution assay
[29] = test system: Staphylococcus aureus; experiment: Potentiation of oxacillin induced antibacterial activity against methicillin-resistant Staphylococcus aureus assessed as fold decrease in blaI gene expression at 25 uM by RT-qPCR analysis
Method in brief: (§2)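 Fold dampening is the relative mRNA level of the gene, normalised to 16S rRNA, in oxacillin-treated cells divided by that in cells cotreated with oxacillin plus carbazole. Carbazole was used at 25 or 50 μM, as given in each line.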

[30] = test system: Staphylococcus aureus; experiment: Upregulation of mecA gene expression in methicillin-resistant Staphylococcus aureus USA300 at 50 uM by RT-PCR method
[31] = test system: Staphylococcus aureus; experiment: Potentiation of oxacillin induced antibacterial activity against methicillin-resistant Staphylococcus aureus assessed as fold decrease in mecI gene expression at 50 uM by RT-qPCR analysis; method in brief: as §2
[32] = test system: Staphylococcus aureus; experiment: Potentiation of oxacillin induced antibacterial activity against methicillin-resistant Staphylococcus aureus assessed as fold decrease in blaZ gene expression at 50 uM by RT-qPCR analysis; method in brief: as §2
[33] = test system: Staphylococcus aureus; experiment: Potentiation of oxacillin induced antibacterial activity against methicillin-resistant Staphylococcus aureus assessed as fold decrease in mecA gene expression at 50 uM by RT-qPCR analysis; method in brief: as §2

Structure (SMILES): Brc1ccc2[nH]c3ccc(Br)cc3c2c1
- MIC [1]: 8 µg/mL
- fold change (FC) [2]: 1
- fold change (FC) [3]: 1
- fold change (FC) [4]: 1
- fold change (FC) [5]: 2
- MIC [6]: 256 µg/mL
- fold change (FC) [7]: 2
- fold change (FC) [8]: 1
- MIC [9]: 32 µg/mL

Structure (SMILES): Brc1cccc2[nH]c3ccccc3c12
- MIC [10]: 8 µg/mL
- fold change (FC) [11]: 4
- Activity [12]: inactive
- fold change (FC) [13]: 1
- MIC [14]: 2 µg/mL
- fold change (FC) [15]: 8
- fold change (FC) [16]: 4
- Activity [17]: inactive
- fold change (FC) [18]: 1
- MIC [19]: 1020 µg/mL
- MIC [20]: 64 µg/mL
- fold change (FC) [21]: 16
- MIC [22]: 0.5 µg/mL
- fold change (FC) [23]: 1
- MIC [24]: 32 µg/mL
- MIC [25]: 512 µg/mL
- MIC [26]: 256 µg/mL
- fold change (FC) [27]: 4
- fold change (FC) [28]: 4
- fold change (FC) [29]: 4.65

Structure (SMILES): Brc1cccc2c1[nH]c1ccccc12
- MIC [1]: 8 µg/mL
- fold change (FC) [2]: 1
- fold change (FC) [3]: 4
- fold change (FC) [4]: 8
- fold change (FC) [5]: 2
- MIC [6]: 256 µg/mL
- Activity [30]: inactive
- fold change (FC) [7]: 16
- fold change (FC) [31]: 0.67
- fold change (FC) [32]: 3.86
- fold change (FC) [8]: 1
- MIC [9]: 8 µg/mL
- fold change (FC) [33]: 1.39
